Data set [1] relates to SiHa. The data set is described as follows: Induction of autophagy in human SiHa cells assessed as increase in LC3-2 puncta level after 48 hrs by immunofluorescence staining based microscopic analysis. It is filed as functional, cell-based. The procedure, abridged: (§1)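 Cells seeded on glass coverslips in complete 1640 or DMEM and incubated with inhibitors at different concentrations for 48 h. Fixed in 4% paraformaldehyde, permeabilized with 0.15% Triton X-100, blocked in 4% BSA/PBS for 1 h at room temperature. Anti-LC3B (1:200) overnight, then FITC-conjugated secondary, DAPI nuclear stain. LC3B-II puncta viewed by fluorescence microscopy.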

Data set [2] in a line: Volume of distribution at steady state in Sprague-Dawley rat at 20 mg/kg, iv administered as single dose by HPLC analysis. It is filed as ADME, organism-based. To be noted: in vivo, read-out: Vdss. The procedure, abridged: (§2)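 Rats fasted overnight, then given a single 20 mg/kg dose either iv or po. Blood collected and centrifuged immediately to obtain plasma. Plasma drug levels measured by HPLC, and pharmacokinetic parameters derived from both routes.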

For the next data set, the system named is MDA-MB-231. The data set is described as follows: Induction of autophagy in human MDA-MB-231 cells assessed as increase in LC3-2 puncta level after 48 hrs by immunofluorescence staining based microscopic analysis. The format is functional, cell-based. The procedure, abridged:
as §1

Data set [3] is filed under the species Homo sapiens. The data set is described as follows: Inhibition of mTORC1 in human T47D cells assessed as reduction in 4E-BP1 phosphorylation at Ser65 residues at 0.25 to 0.5 uM by Western blot analysis. It is filed as cell-based. The gist of the method: (§3)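 Cells treated with the indicated concentrations, then whole-cell lysates immunoblotted. mTORC1 activity read as S6 and 4E-BP1 phosphorylation; mTORC2 activity read as AKT Ser473 phosphorylation. Blocking in 5% skim milk, primary antibodies at 4 °C overnight, peroxidase-conjugated secondary, ECL detection.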

In data set [4] the test system is SiHa. Description: Induction of autophagy in human SiHa cells assessed as increase in LC3-2 level at 0.5 to 1 uM after 48 hrs by Western blot analysis. It is filed as functional, cell-based. The gist of the method:
(§4)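 Cells treated with test agents at several concentrations for 2 days (48 h). LC3B-II detected by Western blot on lysates, with β-actin as internal control. Membranes blocked in 5% skim milk, primary antibodies at 4 °C overnight, peroxidase-conjugated anti-mouse or anti-rabbit IgG secondary, ECL detection.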
For orientation: A western blot detects proteins with antibodies after separation by electrophoresis.

Data set [5] relates to T47D. The data set is described as follows: Induction of autophagy in human T47D cells assessed as increase in LC3-2 level at 0.25 to 0.5 uM after 48 hrs by Western blot analysis. The format is functional, cell-based. The gist of the method:
as §4

Data set [6] is filed under the species Homo sapiens. Description: Inhibition of mTORC2 in human SiHa cells assessed as reduction in AKT phosphorylation at Ser473 residues at 0.25 to 0.5 uM by Western blot analysis. The format is cell-based. The procedure, abridged:
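Cells exposed to a range of compound concentrations; whole-cell lysates immunoblotted for phospho-AKT (Ser473) as the mTORC2 readout, alongside S6 and 4E-BP1 phosphorylation for mTORC1. Membranes blocked in 5% skim milk, primary antibodies overnight at 4 °C, peroxidase-conjugated anti-mouse or anti-rabbit IgG secondary, ECL detection. Rapamycin as comparator.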

The nature of data set [7]: AUC (0 to infinity) in Sprague-Dawley rat at 20 mg/kg, po administered as single dose by HPLC analysis. It is filed as ADME, organism-based. The arrangement: dose 20 mg/kg, route oral, time infinity. Conditions: in vivo. The gist of the method: (§5)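 Rats fasted overnight, then given one 20 mg/kg dose either iv or po. Blood was collected and centrifuged at once to obtain plasma. Plasma drug levels were measured by HPLC, and PK parameters were derived from the concentration-time data.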

The species named for data set [8] is Homo sapiens. Description: Inhibition of mTORC1 in human MDA-MB-231 cells assessed as reduction in 4E-BP1 phosphorylation at Ser65 residues at 0.25 to 0.5 uM by Western blot analysis. The format is cell-based. The gist of the method:
as §3

A short description of data set [9]: Half life in Sprague-Dawley rat at 20 mg/kg, po administered as single dose by HPLC analysis. It is filed as ADME, organism-based. To be noted: in vivo. The gist of the method:
as §5

Another data set has as its system SK-OV-3. Description: Growth inhibition of human SKOV3 cells after 72 hrs by CCK8 assay. The format is functional, cell-based. Conditions: SK-OV-3, 72 h. The procedure, abridged:
(§6)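 Cells were seeded at 2000–3000 per well and grown 24 h in serum-containing medium. They were then exposed to serially diluted compound for 72 h at 37 °C, 5% CO2. CCK8 reagent was added for 1–4 h and absorbance read at 450 nm. Inhibition = (AC − AS)/(AC − Ab) × 100%. IC50 is the average of at least three independent determinations.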

Data set [10] relates to HeLa. Description: Induction of autophagy in human HeLa cells assessed as increase in LC3-2 level at 1 to 2 uM after 48 hrs by Western blot analysis. The format is functional, cell-based. The procedure, abridged: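 Cells were treated for 48 h (2 days) with varying concentrations. Whole-cell lysates were immunoblotted for LC3B-II with β-actin as the internal control. Membranes were blocked in 5% skim milk, incubated with primary antibody overnight at 4 °C, then with peroxidase-conjugated secondary, and developed by ECL.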

A short description of data set [11]: MRT (0 to infinity) in Sprague-Dawley rat at 20 mg/kg, po administered as single dose by HPLC analysis. Conditions: in vivo. The format is ADME, organism-based. The gist of the method:
as §2

In data set [12] the test system is T47D. The data set is described as follows: Antitumor activity against human T47D cells xenografted in BALB/c nude mouse assessed as tumor weight at 60 mg/kg, po administered via gavage after 3 weeks (reference value: 1.23 g). It is filed as functional.
The species named for the next data set is Mus musculus. The data set is described as follows: Inhibition of full length recombinant mouse p85alpha/PI3K p110alpha E542K mutant at 1 uM relative to control. The gist of the method:
(§7)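 Eurofins KinaseProfiler panel with compound at a single 1 μM concentration. ATP at the Km of each kinase. Result is % inhibition, mean of two independent experiments.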

The species entered for data set [13] is Homo sapiens. The data set is described as follows: Inhibition of mTORC1 in human MCF7 cells assessed as reduction in 4E-BP1 phosphorylation at Ser65 residues at 0.25 to 0.5 uM by Western blot analysis. It is filed as cell-based. The gist of the method:
as §3

For data set [14], the species on record is Homo sapiens. The data set is described as follows: Inhibition of mTORC1 in human SiHa cells assessed as reduction in 4E-BP1 phosphorylation at Ser65 residues at 0.25 to 0.5 uM by Western blot analysis. It is filed as cell-based. The gist of the method:
as §3

A short description of data set [15]: Cmax in Sprague-Dawley rat at 20 mg/kg, po administered as single dose by HPLC analysis. To be noted: in vivo. The arrangement: dose 20 mg/kg, route oral. It is filed as ADME, organism-based. The gist of the method:
as §5

Data set [16] concerns HeLa. The data set is described as follows: Growth inhibition of human HeLa cells after 72 hrs by CCK8 assay. It is filed as functional, cell-based. The procedure, abridged:
as §6
A general note: Tetrazolium assays rely on reduction of a dye to a coloured formazan, in cell work by metabolically active cells.

Another data set has as its system NCI-H460. Description: Growth inhibition of human H460 cells after 72 hrs by CCK8 assay. The format is functional, cell-based. Conditions: NCI-H460, 72 h. The procedure, abridged: as §6
Data set [17] relates to HeLa. Description: Cell cycle arrest in human HeLa cells assessed as decrease in S-phase at 0.5 to 1 uM after 24 hrs by propidium iodide-staining based flow cytometric analysis. It is filed as functional. The gist of the method: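 Cells were seeded at 5 × 10^5 cells/mL. At 24 h after plating they were treated with increasing concentrations for 24 h, washed in PBS, and fixed in ice-cold 70% ethanol for at least 24 h. They were stained with propidium iodide plus RNase A for 30 min at 37 °C and analysed by flow cytometry for phase distribution.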
(Flow cytometry measures light scatter and fluorescence of single cells or particles in a stream.)

Data set [18] deals with T47D. Description: Antitumor activity against human T47D cells xenografted in BALB/c nude mouse assessed as decrease in tumor growth at 15 mg/kg, po administered via gavage after 3 weeks relative to control. The format is functional. Conditions: 504 h, read-out: TGI.
Data set [19] deals with SiHa. Description: Growth inhibition of human SiHa cells after 72 hrs by CCK8 assay. It is filed as functional, cell-based. The procedure, abridged: as §6
For data set [20], the target named is Phosphatidylinositol 4,5-bisphosphate 3-kinase catalytic subunit gamma isoform (Homo sapiens) (UniProt P48736). Description: Inhibition of full length recombinant human PI3K p120gamma at 1 uM relative to control. The procedure, abridged: as §7
Phosphatidylinositol 4,5-bisphosphate 3-kinase catalytic subunit gamma isoform (Homo sapiens), sequence (P48736 whole entry, looked up, canonical isoform): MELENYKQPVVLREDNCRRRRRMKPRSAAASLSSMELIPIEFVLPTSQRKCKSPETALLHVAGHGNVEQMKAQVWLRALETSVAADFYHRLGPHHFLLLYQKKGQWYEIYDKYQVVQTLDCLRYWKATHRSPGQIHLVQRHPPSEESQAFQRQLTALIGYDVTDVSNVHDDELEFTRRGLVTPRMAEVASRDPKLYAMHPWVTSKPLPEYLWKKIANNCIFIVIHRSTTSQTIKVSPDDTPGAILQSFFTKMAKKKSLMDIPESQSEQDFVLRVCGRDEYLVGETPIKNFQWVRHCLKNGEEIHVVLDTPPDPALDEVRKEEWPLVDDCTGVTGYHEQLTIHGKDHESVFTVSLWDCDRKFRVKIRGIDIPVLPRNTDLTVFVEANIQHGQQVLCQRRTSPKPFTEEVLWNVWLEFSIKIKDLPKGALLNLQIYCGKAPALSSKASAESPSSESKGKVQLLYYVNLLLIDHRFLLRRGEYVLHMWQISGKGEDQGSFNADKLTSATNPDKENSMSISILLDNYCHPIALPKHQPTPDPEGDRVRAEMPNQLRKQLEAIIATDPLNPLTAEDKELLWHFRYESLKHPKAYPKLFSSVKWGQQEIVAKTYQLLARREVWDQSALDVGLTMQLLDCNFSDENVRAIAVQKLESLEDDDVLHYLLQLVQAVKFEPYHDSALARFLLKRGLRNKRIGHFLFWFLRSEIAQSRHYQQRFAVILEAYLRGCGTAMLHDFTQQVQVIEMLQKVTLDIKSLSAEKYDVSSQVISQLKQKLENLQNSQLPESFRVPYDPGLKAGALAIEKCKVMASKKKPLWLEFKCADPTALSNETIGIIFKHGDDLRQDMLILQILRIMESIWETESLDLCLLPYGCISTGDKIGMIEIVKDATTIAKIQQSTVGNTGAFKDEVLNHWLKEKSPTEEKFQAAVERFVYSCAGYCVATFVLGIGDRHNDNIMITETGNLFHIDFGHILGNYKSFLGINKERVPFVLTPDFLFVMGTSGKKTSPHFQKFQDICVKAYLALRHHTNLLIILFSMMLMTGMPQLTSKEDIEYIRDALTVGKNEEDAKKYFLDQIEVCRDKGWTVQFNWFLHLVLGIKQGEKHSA

The record followed here is ChEMBL document CHEMBL4020823, “Highly Selective, Potent, and Oral mTOR Inhibitor for Treatment of Cancer as Autophagy Inducer” (J Med Chem, 2018).

SMILES strings stand for the structures. Activity calls are given as the source filed them. No cut-off for these calls is given here.

Broadly, the inhibition is the share of the control response that was lost under treatment. By AUC(0-inf) is commonly meant total exposure, with the tail of the curve extrapolated. By half-life is commonly meant how long it takes for the measured level to halve. A high value points to slow loss. One may read the IC50 as the concentration at which inhibition is half-maximal. A word on the MRT inf: it is the average time that molecules of a dose stay in the body. In general, Cmax refers to the highest concentration seen after dosing.

Consider `N#CCN1CCC(n2c(=O)cnc3cnc4ccc(-c5ccc(N)nc5)cc4c32)CC1`, for which the Activity result in the data set with SiHa [1] was “Dose-dependent effect”; in the data set with MDA-MB-231 it was “Dose-dependent effect”; in the data set on T47D [12], 0.194 g. Further, the Vd in data set [2] came out at 16.7 L/kg. Further, the inhibition result in the data set listed under Homo sapiens [3], in the data set listed under Homo sapiens [6], in the data set listed under Homo sapiens [8], in the data set filed under Homo sapiens [13] and in the data set listed under Homo sapiens [14] was “Active” in each case. The result in the data set on SiHa [4], in the data set on T47D [5], in the data set with HeLa [10] and with HeLa [17] was Active. In data set [7], the AUC(0-inf) was determined as 2850 ng·h/mL. In addition, in [9], the half-life was 9.98 h. Further, the IC50 in the data set on SK-OV-3 stood at 1850 nM; in the data set on HeLa [16], 441 nM; in the data set on NCI-H460, 1780 nM; with SiHa [19] it was 110 nM. For the same compound, in data set [11], the MRT inf was 16.3 h. In addition, the inhibition in the data set listed under Mus musculus worked out at 10%; in data set [20], 4%. Also, the highest level in [15] (Cmax) was 807 ng/mL. The inhibition in vivo at 15 mg/kg in the data set on T47D [18] is 63.2%.
